Experimental data published in ChEMBL document CHEMBL1139657, “Isothiazoloquinolones containing functionalized aromatic hydrocarbons at the 7-position: synthesis and in vitro activity of a series of potent antibacterial agents with diminished cytotoxicity in human cells” (Bioorg Med Chem Lett, 2006).
Values after ≈ are worked out from the molar mass of the structure shown.

What was measured:
[1] = molecular target: DNA gyrase (Escherichia coli, UniProt P0AES4+P0AES6); experiment: Inhibitory activity against wild type Escherichia coli gyrase; type: protein-complex assay
[2] = molecular target: DNA topoisomerase 4 subunit A (Staphylococcus aureus, UniProt P0C1U9); experiment: Inhibitory activity against wild type Staphylococcus aureus topoisomerase 4
[3] = system: HEp-2; experiment: Cytotoxicity against human Hep2 laryngeal carcinoma cell line; type: functional
[4] = system: Escherichia coli; experiment: Antimicrobial activity against Escherichia coli ATCC 25922; type: functional
How it was run: (§1)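 MIC taken as lowest concentration giving no visible bacterial growth after incubation at 37 °C for 18–24 h.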

[5] = system: Staphylococcus aureus; experiment: Antimicrobial activity against Staphylococcus aureus ATCC 29213; type: functional; how it was run: as §1
[6] = system: Staphylococcus aureus; experiment: Antimicrobial activity against methicillin-resistant Staphylococcus aureus 700699; type: functional
How it was run: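 MIC taken as the lowest compound concentration preventing visible bacterial growth after incubation at 37 °C for 18–24 h.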

[7] = molecular target: DNA topoisomerase II (Homo sapiens) (UniProt P11388+Q02880); experiment: Inhibitory activity against human topoisomerase 2; type: protein assay

Chain of DNA topoisomerase 4 subunit A (P0C1U9 whole entry): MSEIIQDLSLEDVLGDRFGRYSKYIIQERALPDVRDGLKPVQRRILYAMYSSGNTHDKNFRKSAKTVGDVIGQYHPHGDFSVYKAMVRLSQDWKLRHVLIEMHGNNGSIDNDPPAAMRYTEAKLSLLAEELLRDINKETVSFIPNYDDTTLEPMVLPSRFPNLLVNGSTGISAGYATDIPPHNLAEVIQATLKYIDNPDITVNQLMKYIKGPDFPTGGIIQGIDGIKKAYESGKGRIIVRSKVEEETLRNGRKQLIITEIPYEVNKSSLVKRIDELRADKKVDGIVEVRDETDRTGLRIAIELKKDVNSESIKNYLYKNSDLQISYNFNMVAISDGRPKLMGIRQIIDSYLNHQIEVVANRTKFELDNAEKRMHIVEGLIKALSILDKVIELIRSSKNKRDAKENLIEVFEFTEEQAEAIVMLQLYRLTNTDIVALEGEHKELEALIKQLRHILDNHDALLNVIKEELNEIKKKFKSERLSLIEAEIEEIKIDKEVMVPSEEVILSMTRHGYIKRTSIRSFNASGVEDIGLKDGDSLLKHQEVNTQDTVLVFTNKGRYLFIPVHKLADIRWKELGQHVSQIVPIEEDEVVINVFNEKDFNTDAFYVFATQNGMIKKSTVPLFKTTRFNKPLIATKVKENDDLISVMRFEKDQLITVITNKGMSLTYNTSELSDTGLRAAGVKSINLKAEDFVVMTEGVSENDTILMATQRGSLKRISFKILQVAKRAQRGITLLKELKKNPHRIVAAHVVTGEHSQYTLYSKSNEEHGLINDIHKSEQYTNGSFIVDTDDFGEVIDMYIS

Compound	IC50 [1]	IC50 [2]	CC50 [3]	MIC [4]	MIC [5]	MIC [6]	EC2 [7]
O=c1[nH]sc2c1c(=O)c1cc(F)c(-c3cccc(O)c3)cc1n2C1CC1	0.2 µM	1.6 µM	> 100 µM	0.06 µg/mL (≈ 0.163 µM)	0.004 µg/mL (≈ 0.0109 µM)	0.25 µg/mL (≈ 0.679 µM)	–
O=c1[nH]sc2c1c(=O)c1cc(F)c(N3CCNCC3)cc1n2C1CC1	0.1 µM	0.5 µM	7 µM	0.004 µg/mL (≈ 0.0111 µM)	0.05 µg/mL (≈ 0.139 µM)	4 µg/mL (≈ 11.1 µM)	20 µM
NC(=O)c1cccc(-c2cc3c(cc2F)c(=O)c2c(=O)[nH]sc2n3C2CC2)c1	–	–	–	0.125 µg/mL (≈ 0.316 µM)	0.008 µg/mL (≈ 0.0202 µM)	2 µg/mL (≈ 5.06 µM)	–
Cc1ccc(-c2cc3c(cc2F)c(=O)c2c(=O)[nH]sc2n3C2CC2)cc1N	–	–	18 µM	0.125 µg/mL (≈ 0.328 µM)	0.008 µg/mL (≈ 0.021 µM)	2 µg/mL (≈ 5.24 µM)	–
COc1c(N2CCNC(C)C2)c(F)cc2c(=O)c(C(=O)O)cn(C3CC3)c12 (stereo not given) [GATIFLOXACIN]	0.5 µM	1.2 µM	67 µM	0.015 µg/mL (≈ 0.04 µM)	0.125 µg/mL (≈ 0.333 µM)	8 µg/mL (≈ 21.3 µM)	–
O=c1[nH]sc2c1c(=O)c1cc(F)c(-c3ccccc3)cc1n2C1CC1	–	–	> 100 µM	0.06 µg/mL (≈ 0.17 µM)	0.004 µg/mL (≈ 0.0114 µM)	16 µg/mL (≈ 45.4 µM)	–
N#Cc1ccccc1-c1cc2c(cc1F)c(=O)c1c(=O)[nH]sc1n2C1CC1	–	–	> 85 µM	2 µg/mL (≈ 5.3 µM)	0.125 µg/mL (≈ 0.331 µM)	> 64 µg/mL	–
COc1c(N2C[C@@H]3CCCN[C@@H]3C2)c(F)cc2c(=O)c(C(=O)O)cn(C3CC3)c12 [MOXIFLOXACIN]	–	–	> 100 µM	0.015 µg/mL (≈ 0.0374 µM)	0.06 µg/mL (≈ 0.149 µM)	2 µg/mL (≈ 4.98 µM)	–
CC(=O)Nc1cccc(-c2cc3c(cc2F)c(=O)c2c(=O)[nH]sc2n3C2CC2)c1	–	–	–	0.125 µg/mL (≈ 0.305 µM)	0.004 µg/mL (≈ 0.00977 µM)	64 µg/mL (≈ 156 µM)	–
NCc1ccc(-c2cc3c(cc2F)c(=O)c2c(=O)[nH]sc2n3C2CC2)cc1	0.1 µM	1.5 µM	4 µM	0.015 µg/mL (≈ 0.0393 µM)	0.03 µg/mL (≈ 0.0787 µM)	8 µg/mL (≈ 21 µM)	–
N#CCc1ccc(-c2cc3c(cc2F)c(=O)c2c(=O)[nH]sc2n3C2CC2)cc1	–	–	84 µM	0.02 µg/mL (≈ 0.0511 µM)	0.002 µg/mL (≈ 0.00511 µM)	0.5 µg/mL (≈ 1.28 µM)	–
Nc1cccc(-c2cc3c(cc2F)c(=O)c2c(=O)[nH]sc2n3C2CC2)c1	3.1 µM	10 µM	> 100 µM	0.004 µg/mL (≈ 0.0109 µM)	0.008 µg/mL (≈ 0.0218 µM)	8 µg/mL (≈ 21.8 µM)	–
O=c1[nH]sc2c1c(=O)c1cc(F)c(-c3ccc(O)cc3)cc1n2C1CC1	0.8 µM	25 µM	8 µM	0.03 µg/mL (≈ 0.0814 µM)	0.004 µg/mL (≈ 0.0109 µM)	0.125 µg/mL (≈ 0.339 µM)	15 µM
NCc1cccc(-c2cc3c(cc2F)c(=O)c2c(=O)[nH]sc2n3C2CC2)c1	0.1 µM	0.2 µM	8 µM	0.015 µg/mL (≈ 0.0393 µM)	0.015 µg/mL (≈ 0.0393 µM)	2 µg/mL (≈ 5.24 µM)	–
O=c1[nH]sc2c1c(=O)c1cc(F)c(-c3cccc(CO)c3)cc1n2C1CC1	0.5 µM	8.2 µM	–	0.125 µg/mL (≈ 0.327 µM)	0.008 µg/mL (≈ 0.0209 µM)	2 µg/mL (≈ 5.23 µM)	–
N#Cc1ccc(-c2cc3c(cc2F)c(=O)c2c(=O)[nH]sc2n3C2CC2)cc1	–	–	> 100 µM	1 µg/mL (≈ 2.65 µM)	0.03 µg/mL (≈ 0.0795 µM)	16 µg/mL (≈ 42.4 µM)	–
NCC(=O)Nc1ccc(-c2cc3c(cc2F)c(=O)c2c(=O)[nH]sc2n3C2CC2)cc1	–	–	> 75 µM	1 µg/mL (≈ 2.36 µM)	0.25 µg/mL (≈ 0.589 µM)	64 µg/mL (≈ 151 µM)	–
Nc1cc(-c2cc3c(cc2F)c(=O)c2c(=O)[nH]sc2n3C2CC2)ccc1F	0.3 µM	10 µM	28 µM	0.125 µg/mL (≈ 0.324 µM)	0.008 µg/mL (≈ 0.0208 µM)	0.5 µg/mL (≈ 1.3 µM)	–
N#Cc1cccc(-c2cc3c(cc2F)c(=O)c2c(=O)[nH]sc2n3C2CC2)c1	–	–	> 100 µM	0.03 µg/mL (≈ 0.0795 µM)	0.001 µg/mL (≈ 0.00265 µM)	0.125 µg/mL (≈ 0.331 µM)	–

Compound	IC50 [1]	IC50 [2]	CC50 [3]	MIC [4]	MIC [5]	MIC [6]	EC2 [7]
CN(C)c1cccc(-c2cc3c(cc2F)c(=O)c2c(=O)[nH]sc2n3C2CC2)c1	–	–	> 100 µM	2 µg/mL (≈ 5.06 µM)	0.06 µg/mL (≈ 0.152 µM)	32 µg/mL (≈ 80.9 µM)	–
Nc1ccccc1-c1cc2c(cc1F)c(=O)c1c(=O)[nH]sc1n2C1CC1	–	–	46 µM	0.125 µg/mL (≈ 0.34 µM)	0.03 µg/mL (≈ 0.0817 µM)	64 µg/mL (≈ 174 µM)	–
COc1cc(-c2cc3c(cc2F)c(=O)c2c(=O)[nH]sc2n3C2CC2)ccc1O	–	–	4 µM	0.06 µg/mL (≈ 0.151 µM)	0.001 µg/mL (≈ 0.00251 µM)	0.125 µg/mL (≈ 0.314 µM)	–
O=c1[nH]sc2c1c(=O)c1cc(F)c(-c3ccc(CO)cc3)cc1n2C1CC1	0.9 µM	41 µM	25 µM	0.06 µg/mL (≈ 0.157 µM)	0.004 µg/mL (≈ 0.0105 µM)	4 µg/mL (≈ 10.5 µM)	–
O=c1[nH]sc2c1c(=O)c1cc(F)c(-c3cccc(C4CCCCN4)c3)cc1n2C1CC1 (stereo not given)	0.7 µM	2.7 µM	4 µM	0.125 µg/mL (≈ 0.287 µM)	0.06 µg/mL (≈ 0.138 µM)	8 µg/mL (≈ 18.4 µM)	–
CN(C)c1ccc(-c2cc3c(cc2F)c(=O)c2c(=O)[nH]sc2n3C2CC2)cc1	–	–	51 µM	0.5 µg/mL (≈ 1.26 µM)	0.001 µg/mL (≈ 0.00253 µM)	4 µg/mL (≈ 10.1 µM)	–
CC(=O)c1cccc(-c2cc3c(cc2F)c(=O)c2c(=O)[nH]sc2n3C2CC2)c1	–	–	> 100 µM	0.125 µg/mL (≈ 0.317 µM)	0.004 µg/mL (≈ 0.0101 µM)	2 µg/mL (≈ 5.07 µM)	–
O=c1[nH]sc2c1c(=O)c1cc(F)c(-c3ccc(C4CCCCN4)cc3)cc1n2C1CC1 (stereo not given)	1 µM	2.6 µM	4 µM	0.25 µg/mL (≈ 0.574 µM)	0.125 µg/mL (≈ 0.287 µM)	4 µg/mL (≈ 9.18 µM)	–
Cc1cc(-c2cc3c(cc2F)c(=O)c2c(=O)[nH]sc2n3C2CC2)cc(C)c1O	–	–	–	0.125 µg/mL (≈ 0.315 µM)	0.001 µg/mL (≈ 0.00252 µM)	2 µg/mL (≈ 5.04 µM)	–
CO/N=C1\CN(c2nc3c(cc2F)c(=O)c(C(=O)O)cn3C2CC2)CC1CN (stereo not given) [GEMIFLOXACIN]	0.5 µM	0.3 µM	46 µM	0.015 µg/mL (≈ 0.0385 µM)	0.03 µg/mL (≈ 0.077 µM)	2 µg/mL (≈ 5.14 µM)	–
O=c1[nH]sc2c1c(=O)c1cc(F)c(-c3cccc(F)c3)cc1n2C1CC1	1 µM	7.2 µM	96 µM	0.125 µg/mL (≈ 0.337 µM)	0.004 µg/mL (≈ 0.0108 µM)	1 µg/mL (≈ 2.7 µM)	> 150 µM
O=c1[nH]sc2c1c(=O)c1cc(F)c(-c3ccccc3F)cc1n2C1CC1	–	–	> 100 µM	0.125 µg/mL (≈ 0.337 µM)	0.015 µg/mL (≈ 0.0405 µM)	8 µg/mL (≈ 21.6 µM)	–
COc1ccccc1-c1cc2c(cc1F)c(=O)c1c(=O)[nH]sc1n2C1CC1	–	–	> 84 µM	2 µg/mL (≈ 5.23 µM)	0.125 µg/mL (≈ 0.327 µM)	32 µg/mL (≈ 83.7 µM)	–
COc1ccc(-c2cc3c(cc2F)c(=O)c2c(=O)[nH]sc2n3C2CC2)cc1	–	–	91 µM	0.125 µg/mL (≈ 0.327 µM)	0.015 µg/mL (≈ 0.0392 µM)	2 µg/mL (≈ 5.23 µM)	–
O=C(O)c1cn(C2CC2)c2cc(N3CCNCC3)c(F)cc2c1=O [CIPROFLOXACIN]	–	–	> 100 µM	–	0.25 µg/mL (≈ 0.754 µM)	32 µg/mL (≈ 96.6 µM)	–
COc1cccc(-c2cc3c(cc2F)c(=O)c2c(=O)[nH]sc2n3C2CC2)c1	–	–	26 µM	0.125 µg/mL (≈ 0.327 µM)	0.004 µg/mL (≈ 0.0105 µM)	2 µg/mL (≈ 5.23 µM)	–
Nc1ccc(-c2cc3c(cc2F)c(=O)c2c(=O)[nH]sc2n3C2CC2)cc1	0.3 µM	12 µM	34 µM	0.06 µg/mL (≈ 0.163 µM)	0.004 µg/mL (≈ 0.0109 µM)	0.5 µg/mL (≈ 1.36 µM)	–
NCCc1ccc(-c2cc3c(cc2F)c(=O)c2c(=O)[nH]sc2n3C2CC2)cc1	–	–	11 µM	0.06 µg/mL (≈ 0.152 µM)	0.02 µg/mL (≈ 0.0506 µM)	> 64 µg/mL	–
O=c1[nH]sc2c1c(=O)c1cc(F)c(-c3ccc(F)cc3)cc1n2C1CC1	–	–	> 100 µM	0.25 µg/mL (≈ 0.675 µM)	0.03 µg/mL (≈ 0.081 µM)	32 µg/mL (≈ 86.4 µM)	–
